A short description of assay [1]: Cytotoxicity against human NHBE cells assessed as reduction in cell viability by CCK8 assay. Format: cell-based. The essentials:
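Human bronchial epithelial (HBE) cells were tested for growth inhibition by CCK-8 assay. IC50 values are means of three separate experiments.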

The subject of assay [2] is Mus musculus. The experiment in a line: Antifibrotic activity against bleomycin-induced pulmonary fibrosis C57BL/6J mouse model assessed as reduction in lung coefficient at 30 to 60 mg/kg, po administered via gavage qd for 14 days at 3 days post bleomycin challenge. The class given is functional, organism-based. The essentials: (§1)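 Bleomycin was given intratracheally (33 μg) to female C57BL/6J mice, 5‒6 weeks old. Daily oral gavage followed for 14 days from day 3, with 1.4% DMSO saline vehicle; n=8 per group. Fresh lungs were weighed and lung index was calculated as lung weight/body weight × 100.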

Assay [3] has as its system Mus musculus. Description: Antifibrotic activity against bleomycin-induced pulmonary fibrosis C57BL/6J mouse model assessed as reduction in air-sacculitis at 30 to 60 mg/kg, po administered via gavage qd for 14 days at 3 days post bleomycin challenge by hematoxylin and eosin staining based light microscopic analysis. Format: functional, organism-based. The essentials: (§2)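 Intratracheal bleomycin (33 μg) was given to female C57BL/6J mice. Oral gavage started 3 days later and continued once daily for 14 days, with 1.4% DMSO saline as vehicle; n=8. Lungs were formalin-fixed for 24 h and paraffin-embedded. 5 μm sections were H&E-stained and examined by light microscopy at 200×.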

In assay [4] the test system is Mus musculus. The experiment in a line: Antifibrotic activity against bleomycin-induced pulmonary fibrosis C57BL/6J mouse model assessed as reduction in alveolar septal swelling at 30 to 60 mg/kg, po administered via gavage qd for 14 days at 3 days post bleomycin challenge by hematoxylin and eosin staining based light microscopic analysis. Format: functional, organism-based. Put shortly:
as §2

Assay [5] deals with Tyrosine-protein kinase BTK (Homo sapiens, UniProt Q06187). The experiment in a line: Inhibition of BTK (unknown origin) by ADP-Glo kinase assay. Put shortly:
(§3)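 ADP-Glo luminescent assay run at compound concentrations of 0.1, 1, 10, 100 and 1000 nM. The kinase reaction ran in 1× kinase buffer for 60 min at room temperature. ADP-Glo reagent was then added to stop the reaction and deplete ATP (40 min, RT), followed by detection reagent (30 min, RT) and a luminescence read. IC50s came from curve fitting; means of three experiments.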

In assay [6] the test system is Mus musculus. The experiment in a line: Antifibrotic activity against bleomycin-induced pulmonary fibrosis C57BL/6J mouse model assessed as reduction in collagen deposition in lungs at 60 mg/kg, po administered via gavage qd for 14 days at 3 days post bleomycin challenge by Masson's Trichrome staining analysis. The class given is functional, organism-based. The essentials:
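Female C57BL/6J mice received 33 μg intratracheal bleomycin, then once-daily gavage for 14 days from day 3 (1.4% DMSO saline vehicle; n=8). Lungs were fixed in formalin for 24 h and paraffin-embedded. 5 μm sections were stained with Masson's trichrome and viewed by light microscopy at 200×.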

Assay [7] has as its system Mus musculus. Description: Antifibrotic activity against bleomycin-induced pulmonary fibrosis C57BL/6J mouse model assessed as reduction in IL17A expression in plasma at 30 to 60 mg/kg, po administered via gavage qd for 14 days at 3 days post bleomycin challenge by FACSCalibur flow cytometry. The class given is functional, organism-based. Put shortly: (§4)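 Female C57BL/6J mice (5‒6 weeks, 20‒25 g) were given 33 μg bleomycin intratracheally in saline under isoflurane. From day 3 they received oral gavage once daily for 14 days, with saline containing 1.4% DMSO as vehicle; n=8 per group. Vena cava blood was heparinized and spun at 3000 rpm for 10 min, and plasma was stored at −20 °C. IL-6, IL-17A and TNF-α were measured by flow cytometry; mean ± SEM.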

Assay [8] concerns Mus musculus. The experiment in a line: Antifibrotic activity against bleomycin-induced pulmonary fibrosis C57BL/6J mouse model assessed as reduction in TNF-alpha expression in plasma at 30 to 60 mg/kg, po administered via gavage qd for 14 days at 3 days post bleomycin challenge by FACSCalibur flow cytometry. Format: functional, organism-based. Put shortly:
as §4

The subject of assay [9] is Mus musculus. The experiment in a line: Antifibrotic activity against bleomycin-induced pulmonary fibrosis C57BL/6J mouse model assessed as reduction in oxidative stress by measuring reduction in MDA level in plasma at 60 mg/kg, po administered via gavage qd for 14 days at 3 days post bleomycin challenge. The class given is functional, organism-based. The essentials:
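After 33 μg intratracheal bleomycin, female C57BL/6J mice were gavaged once daily for 14 days from day 3 (vehicle saline, 1.4% DMSO; n=8). MDA was measured in heparinized plasma with a kit by absorbance at 532 nm; mean ± SEM.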

The target in assay [10] is T1, Tyrosine-protein kinase JAK3 (Homo sapiens, UniProt P52333).
T1 sequence (P52333 whole entry): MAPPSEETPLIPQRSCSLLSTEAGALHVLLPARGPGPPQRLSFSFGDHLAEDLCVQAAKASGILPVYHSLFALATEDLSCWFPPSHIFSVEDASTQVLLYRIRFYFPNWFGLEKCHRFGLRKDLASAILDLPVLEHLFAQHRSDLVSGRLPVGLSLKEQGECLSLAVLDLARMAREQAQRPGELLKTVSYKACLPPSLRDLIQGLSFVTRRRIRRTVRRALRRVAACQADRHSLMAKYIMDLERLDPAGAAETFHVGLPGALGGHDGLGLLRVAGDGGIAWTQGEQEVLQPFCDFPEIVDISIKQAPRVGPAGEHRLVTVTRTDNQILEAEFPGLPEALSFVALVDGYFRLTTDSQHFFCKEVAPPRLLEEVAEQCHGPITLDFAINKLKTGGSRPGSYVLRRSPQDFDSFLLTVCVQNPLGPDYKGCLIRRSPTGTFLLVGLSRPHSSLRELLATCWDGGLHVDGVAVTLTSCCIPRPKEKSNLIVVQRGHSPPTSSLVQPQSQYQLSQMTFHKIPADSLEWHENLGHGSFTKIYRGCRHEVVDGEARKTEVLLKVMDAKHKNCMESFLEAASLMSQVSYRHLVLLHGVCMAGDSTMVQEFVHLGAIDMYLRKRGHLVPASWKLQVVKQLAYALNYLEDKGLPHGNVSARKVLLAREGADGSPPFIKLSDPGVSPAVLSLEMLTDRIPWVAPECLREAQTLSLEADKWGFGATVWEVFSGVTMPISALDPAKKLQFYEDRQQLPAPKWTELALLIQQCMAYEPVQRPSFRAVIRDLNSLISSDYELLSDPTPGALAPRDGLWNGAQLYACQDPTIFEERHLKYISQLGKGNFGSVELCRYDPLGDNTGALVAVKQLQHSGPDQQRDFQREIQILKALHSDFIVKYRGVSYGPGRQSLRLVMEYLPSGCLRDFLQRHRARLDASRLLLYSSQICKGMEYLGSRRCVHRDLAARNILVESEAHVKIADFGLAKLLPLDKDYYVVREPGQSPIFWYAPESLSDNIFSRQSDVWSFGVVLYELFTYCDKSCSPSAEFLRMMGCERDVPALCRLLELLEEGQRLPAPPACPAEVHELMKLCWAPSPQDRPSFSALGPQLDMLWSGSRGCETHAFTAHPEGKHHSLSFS
The experiment in a line: Inhibition of recombinant human N-terminal GST-tagged JAK3 (781 to end residues) expressed in baculovirus infected Sf9 cells using poly (Glu,Tyr) 4:1 as substrate incubated for 60 mins in presence of ATP by ADP-Glo kinase assay. Put shortly:
as §3

In assay [11] the test system is Mus musculus. The experiment in a line: Antifibrotic activity against bleomycin-induced pulmonary fibrosis C57BL/6J mouse model assessed as reduction in collagen deposition by measuring hydroxyproline content in lungs at 60 mg/kg, po administered via gavage qd for 14 days at 3 days post bleomycin challenge by hydroxyproline assay. Format: functional, organism-based. The essentials:
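Bleomycin model in female C57BL/6J mice: 33 μg intratracheal, then daily oral dosing for 14 days beginning on day 3, vehicle saline with 1.4% DMSO, n=8. Lungs were perfused with saline and lavaged with PBS/1 mM EDTA. The left lobe was assayed for hydroxyproline with a kit by absorbance at 550 nm; mean ± SEM.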

Assay [12] deals with Mus musculus. Description: Antifibrotic activity against bleomycin-induced pulmonary fibrosis C57BL/6J mouse model assessed as reduction in IL6 expression in plasma at 30 to 60 mg/kg, po administered via gavage qd for 14 days at 3 days post bleomycin challenge by FACSCalibur flow cytometry. The class given is functional, organism-based. Put shortly: as §4
The subject of assay [13] is Mus musculus. The experiment in a line: Antifibrotic activity against po dosed bleomycin-induced pulmonary fibrosis C57BL/6J mouse model assessed as reduction in alveolar septal swelling administered via gavage qd for 14 days at 3 days post bleomycin challenge by hematoxylin and eosin staining based light microscopic analysis. The class given is functional, organism-based. Put shortly: as §2

In assay [14] the test system is Mus musculus. Description: Antifibrotic activity against bleomycin-induced pulmonary fibrosis C57BL/6J mouse model assessed as reduction in IL6 expression in plasma at 60 mg/kg, po administered via gavage qd for 14 days at 3 days post bleomycin challenge by FACSCalibur flow cytometry. Format: functional, organism-based. The essentials:
as §4

Assay [15] has as its system Mus musculus. Description: Antifibrotic activity against bleomycin-induced pulmonary fibrosis C57BL/6J mouse model assessed as reduction in TNF-alpha expression in plasma at 60 mg/kg, po administered via gavage qd for 14 days at 3 days post bleomycin challenge by FACSCalibur flow cytometry. Format: functional, organism-based. Put shortly:
as §4

In assay [16] the test system is Mus musculus. Description: Antifibrotic activity against bleomycin-induced pulmonary fibrosis C57BL/6J mouse model assessed as reduction in IL17A expression in plasma at 60 mg/kg, po administered via gavage qd for 14 days at 3 days post bleomycin challenge by FACSCalibur flow cytometry. The class given is functional, organism-based. The essentials: as §4
Assay [17] deals with Mus musculus. Description: Antifibrotic activity against bleomycin-induced pulmonary fibrosis C57BL/6J mouse model assessed as reduction in lung coefficient at 60 mg/kg, po administered via gavage qd for 14 days at 3 days post bleomycin challenge. Format: functional, organism-based. The essentials: as §1
For assay [18], the system named is Mus musculus. The experiment in a line: Antifibrotic activity against bleomycin-induced pulmonary fibrosis C57BL/6J mouse model assessed as reduction in alveolar septal swelling at 60 mg/kg, po administered via gavage qd for 14 days at 3 days post bleomycin challenge by hematoxylin and eosin staining based light microscopic analysis. Format: functional, organism-based. The essentials:
as §2

Active and inactive are the calls of the source. The calls are words filed in the database; no cut-off is given here.

This passage reports IC50 and Activity results from ChEMBL document CHEMBL4613238, “Synthesis and biological activity of thieno[3,2-d]pyrimidines as potent JAK3 inhibitors for the treatment of idiopathic pulmonary fibrosis” (Bioorg Med Chem, 2020).

Sequence of Tyrosine-protein kinase BTK (Q06187 whole entry): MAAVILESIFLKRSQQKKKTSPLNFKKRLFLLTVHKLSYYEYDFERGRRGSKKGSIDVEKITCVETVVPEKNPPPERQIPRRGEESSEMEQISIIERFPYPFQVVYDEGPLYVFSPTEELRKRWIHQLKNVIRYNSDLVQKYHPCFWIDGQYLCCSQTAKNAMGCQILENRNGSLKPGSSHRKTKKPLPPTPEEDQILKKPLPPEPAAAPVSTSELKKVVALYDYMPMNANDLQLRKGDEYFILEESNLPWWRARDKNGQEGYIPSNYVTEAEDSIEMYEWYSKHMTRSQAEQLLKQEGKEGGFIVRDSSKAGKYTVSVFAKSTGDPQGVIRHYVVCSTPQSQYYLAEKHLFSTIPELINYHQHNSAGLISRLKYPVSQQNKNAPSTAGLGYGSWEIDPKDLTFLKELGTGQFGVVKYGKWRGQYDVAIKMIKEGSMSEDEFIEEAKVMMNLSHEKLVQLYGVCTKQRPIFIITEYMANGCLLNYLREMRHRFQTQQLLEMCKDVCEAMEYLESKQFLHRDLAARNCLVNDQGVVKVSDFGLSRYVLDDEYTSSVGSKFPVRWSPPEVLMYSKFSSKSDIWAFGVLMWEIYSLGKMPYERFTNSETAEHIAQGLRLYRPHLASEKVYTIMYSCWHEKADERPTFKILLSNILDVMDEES

With `C=CC(=O)Nc1cccc(Oc2nc(Nc3ccc(OCCCN4CCOCC4)c(Cl)c3)nc3ccsc23)c1`, the IC50 in assay [1] was 39000 nM; in [5], ≥ 62.4 nM; in assay [10], 1.38 nM. Further, the result in the assay with Mus musculus [2], with Mus musculus [3], in the assay with Mus musculus [4], with Mus musculus [6], in the assay with Mus musculus [7] and in the assay with Mus musculus [8] was Active. Besides, the result in the assay with Mus musculus [9], with Mus musculus [11] and with Mus musculus [12] was Active. The Activity result with Mus musculus [13] is “Dose-dependent effect”.
Take `C=CC(=O)Nc1cccc(Nc2nc(Nc3ccc(OCCOC)cc3)ncc2F)c1` [SPEBRUTINIB]: the IC50 in assay [10] is 66.5 nM.
As for `COc1cc2ncnc(Nc3ccc(F)c(Cl)c3)c2cc1OCCCN1CCOCC1`, the outcome in the assay on Mus musculus [14], in the assay on Mus musculus [15], in the assay on Mus musculus [16], with Mus musculus [17], in the assay on Mus musculus [9] and in the assay on Mus musculus [18] was Active.
In the case of `C=CC(=O)Nc1cccc(Oc2nc(Nc3ccc(OCCCN4CCOCC4)cc3)nc3ccsc23)c1`, the figures for the IC50 in assay [1], in assay [5] and in [10] were > 40000 nM, > 100 nM and 89.2 nM, respectively.
For `COC(=O)c1ccc2c(c1)NC(=O)/C2=C(\Nc1ccc(N(C)C(=O)CN2CCN(C)CC2)cc1)c1ccccc1`, the outcome in the assay on Mus musculus [2], in the assay on Mus musculus [7], in the assay with Mus musculus [8], in the assay on Mus musculus [9], in the assay on Mus musculus [11] and in the assay with Mus musculus [18] was Active. Also, the outcome with Mus musculus [12] was Active.
As to `C=CC(=O)Nc1cccc(Oc2nc(Nc3ccc(SCCCN4CCOCC4)cc3)nc3ccsc23)c1`, the figures for the IC50 in assay [1], in assay [5] and in assay [10] were > 40000 nM, > 100 nM and 46 nM, respectively.
